Measured values as given in ChEMBL document CHEMBL1135890, “Structure-activity relationships of 2'-fluoro-2',3'-unsaturated D-nucleosides as anti-HIV-1 agents” (J Med Chem, 2002).

What was measured:
[1] = substrate: Nc1ncnc2c1ncn2[C@@H]1O[C@H](CO)C=C1F; experiment: (§1) Michaelis constant was determined against mammalian Adenosine deaminase
Summary of the method: (§2)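 Calf intestinal mucosa adenosine deaminase (EC 3.5.4.4), 0.15–0.24 unit depending on substrate. Substrate 15–200 μM in phosphate buffer pH 7.4 at 25 °C. Deamination followed by UV absorbance at 265 nm. Each reaction medium was checked by TLC or UV to confirm the deaminated substrate was the sole product.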

[2] = substrate: Nc1ncnc2c1ncn2C1OC(CO)C=C1O; experiment: as §1; summary of the method: as §2
[3] = substrate: Nc1ncnc2c1ncn2[C@@H]1O[C@H](CO)[C@@H](O)[C@H]1O; experiment: as §1; summary of the method: as §2

B1: Adenosine deaminase (Homo sapiens), P00813 (protein)
chain: MAQTPAFDKPKVELHVHLDGSIKPETILYYGRRRGIALPANTAEGLLNVIGMDKPLTLPDFLAKFDYYMPAIAGCREAIKRIAYEFVEMKAKEGVVYVEVRYSPHLLANSKVEPIPWNQAEGDLTPDEVVALVGQGLQEGERDFGVKARSILCCMRHQPNWSPKVVELCKKYQQQTVVAIDLAGDETIPGSSLLPGHVQAYQEAVKSGIHRTVHAGEVGSAEVVKEAVDILKTERLGHGYHTLEDQALYNRLRQENMHFEICPWSSYLTGAWKPDTEHAVIRLKNDQANYSLNTDDPLIFKSTLDTDYQMTKRDMGFTEEEFKRLNINAAKSSFLPEDEKRELLDLLYKAYGMPPSASAGQNL
Km [1]: 23 µM
Km [2]: 30 µM
Km [3]: 5 µM
